According to ChEMBL document CHEMBL1144702, “Synthesis and structure-activity relationship studies on tryprostatin A, an inhibitor of breast cancer resistance protein” (Bioorg Med Chem, 2008):
Activity calls are given as the source filed them. No cut-off for these calls is given here.

Key:
[1] = Cell cycle arrest in mouse tsFT210 cells assessed as accumulation at M phase at 100 uM after 18 hrs by flow cytometry; assay type: functional, cell-based
Outline: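 Synchronous-culture assay: tsFT210 cells seeded at 1x10^5 cells/mL, preincubated 1 h at 32 °C, then incubated with compound 18 h at 32 °C; morphology checked by microscopy; DNA content by flow cytometry after staining with 50 μg/mL propidium iodide, 0.1% sodium citrate, 0.2% NP-40; nuclei/chromosomes stained with Hoechst 33258 after KCl swelling and Carnoy fixation.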

[2] = Antiproliferative activity against mouse tsFT210 cells after 48 hrs by WST-8 assay; assay type: functional, cell-based; details: tsFT210, 48 h
Outline: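 tsFT210 cells (temperature-sensitive cdc2 mutant from mouse mammary carcinoma FM3A), kept in RPMI 1640 with 10% fetal calf serum at 32 °C; exponentially growing cells exposed to compound at 32 °C for 48 h, then WST-8 added for 4 h at 37 °C; absorbance at 450 nm read to estimate cell number; IC50 reported.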

[3] = Cytotoxicity against human H520 cells at 10 uM after 72 hrs by Cell Titer 96 Aqueous Non-Radioactive assay; assay type: functional; details: NCI-H520, 72 h, read-out: Inhibition
Outline: (§1)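 MCF7, NCI-H520 or PC-3 cells (RPMI-1640, 10% FBS) plated 1 × 10^4/well, 24 h at 37 °C, exposed 72 h to drug at 10 or 100 μM in DMSO or EtOH vehicle (controls usually 0.2%). Survival by MTS/PMS formazan absorbance at 490 nm, plate blank subtracted, as percent of vehicle wells; quadruplicate; etoposide or m-AMSA positive controls.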

[4] = test system: PC-3; test: Cytotoxicity against human PC3 cells at 100 uM after 72 hrs by Cell Titer 96 Aqueous Non-Radioactive assay; assay type: functional; details: PC-3, 72 h, read-out: Inhibition; outline: as §1
[5] = test system: MCF7; test: Cytotoxicity against human MCF7 cells at 10 uM after 72 hrs by Cell Titer 96 Aqueous Non-Radioactive assay; assay type: functional; details: MCF7, 72 h, read-out: Inhibition; outline: as §1
[6] = test system: LOX IMVI; test: Cytotoxicity against human LOX IMVI cells; assay type: functional
[7] = test system: CCRF-CEM; test: Cytotoxicity against human CCRF-CEM cells; assay type: functional
[8] = test system: HT-29; test: Cytotoxicity against human HT29 cells; assay type: functional
[9] = test system: IGROV-1; test: Cytotoxicity against human IGROV1 cells; assay type: functional
[10] = test system: MCF7; test: Cytotoxicity against human MCF7 cells after 72 hrs by Cell Titer 96 Aqueous Non-Radioactive assay; assay type: functional; details: MCF7, 72 h
Outline: (§2)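 MCF7, NCI-H520 and PC-3 cells in RPMI-1640 + 10% FBS, 2 mM L-glutamine, 0.1 mM non-essential amino acids; 1 × 10^4 cells/well, 24 h at 37 °C, then drug in DMSO or EtOH (<1%) for 72 h. Cells under 50% survival at 100 μM retested over further concentrations for GI50. MTS/PMS read at 490 nm, blank subtracted, versus vehicle wells; quadruplicate or more.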

[11] = test system: SR; test: Cytotoxicity against human SR cells; assay type: functional
[12] = test system: UO-31; test: Cytotoxicity against human UO31 cells; assay type: functional
[13] = Inhibition of tubulin polymerization in presence of microtubule-associated proteins
Outline: (§3)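 Tubulin containing MAPs in PME buffer (100 mM PIPES pH 6.9, 2 mM EGTA, 1 mM MgSO4) with GTP and drug in DMSO, tubulin added last; 37 °C, absorbance change at 351 nm over 10 min. Drug concentration varied across runs for delta absorbance versus concentration curves; colchicine standard curves made for each tubulin batch.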

[14] = molecular target: DNA topoisomerase 2-alpha (Homo sapiens) (UniProt P11388); test: Inhibition of topoisomerase 2 assessed as relaxation of supercoiled DNA at 100 uM
[15] = test system: PC-3; test: Cytotoxicity against human PC3 cells at 10 uM after 72 hrs by Cell Titer 96 Aqueous Non-Radioactive assay; assay type: functional; details: PC-3, 72 h, read-out: Inhibition; outline: as §1
[16] = test system: EKVX; test: Cytotoxicity against human EKVX cells; assay type: functional
[17] = Cytotoxicity against human H520 cells at 100 uM after 72 hrs by Cell Titer 96 Aqueous Non-Radioactive assay; assay type: functional; details: NCI-H520, 72 h, read-out: Inhibition; outline: as §1
[18] = Cytotoxicity against human HL60 (TB) cells; assay type: functional; details: HL-60
[19] = Cytotoxicity against human […]; assay type: functional
[20] = test system: MCF7; test: Cytotoxicity against human MCF7 cells at 100 uM after 72 hrs by Cell Titer 96 Aqueous Non-Radioactive assay; assay type: functional; details: MCF7, 72 h, read-out: Inhibition; outline: as §1
[21] = test system: COLO 205; test: Cytotoxicity against human COLO205 cells; assay type: functional
[22] = test system: OVCAR-3; test: Cytotoxicity against human OVCAR-3 cells; assay type: functional
[23] = test system: RPMI-8226; test: Cytotoxicity against human RPMI8226 cells; assay type: functional
[24] = test system: BT-549; test: Cytotoxicity against human BT549 cells; assay type: functional
[25] = test system: MOLT-4; test: Cytotoxicity against human MOLT4 cells; assay type: functional
[26] = test system: DU-145; test: Cytotoxicity against human DU145 cells; assay type: functional
[27] = test system: K562; test: Cytotoxicity against human K562 cells; assay type: functional
[28] = test system: PC-3; test: Cytotoxicity against human PC3 cells after 72 hrs by Cell Titer 96 Aqueous Non-Radioactive assay; assay type: functional; details: PC-3, 72 h; outline: as §2
[29] = test system: HOP-92; test: Cytotoxicity against human HOP92 cells; assay type: functional
[30] = Cytotoxicity against human H520 cells after 72 hrs by Cell Titer 96 Aqueous Non-Radioactive assay; assay type: functional; details: NCI-H520, 72 h; outline: as §2
[31] = Inhibition of tubulin polymerization in presence of microtubule-associated proteins at 60 uM; outline: as §3
[32] = Cell cycle arrest in mouse tsFT210 cells assessed as accumulation at M phase at 30 uM after 18 hrs by flow cytometry; assay type: functional, cell-based
Outline: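 Murine temperature-sensitive cdc2 mutant tsFT210 cells (from FM3A), kept in RPMI 1640 + 10% FCS at permissive 32 °C; seeded 1x10^5 cells/mL, preincubated 1 h at 32 °C, compound added, 18 h at 32 °C. Microscopy, then propidium iodide (50 μg/mL, 0.1% sodium citrate, 0.2% NP-40) flow cytometry for DNA content; Carnoy-fixed nuclei stained with Hoechst 33258.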

Sequence of DNA topoisomerase 2-alpha (Homo sapiens) (P11388 whole entry): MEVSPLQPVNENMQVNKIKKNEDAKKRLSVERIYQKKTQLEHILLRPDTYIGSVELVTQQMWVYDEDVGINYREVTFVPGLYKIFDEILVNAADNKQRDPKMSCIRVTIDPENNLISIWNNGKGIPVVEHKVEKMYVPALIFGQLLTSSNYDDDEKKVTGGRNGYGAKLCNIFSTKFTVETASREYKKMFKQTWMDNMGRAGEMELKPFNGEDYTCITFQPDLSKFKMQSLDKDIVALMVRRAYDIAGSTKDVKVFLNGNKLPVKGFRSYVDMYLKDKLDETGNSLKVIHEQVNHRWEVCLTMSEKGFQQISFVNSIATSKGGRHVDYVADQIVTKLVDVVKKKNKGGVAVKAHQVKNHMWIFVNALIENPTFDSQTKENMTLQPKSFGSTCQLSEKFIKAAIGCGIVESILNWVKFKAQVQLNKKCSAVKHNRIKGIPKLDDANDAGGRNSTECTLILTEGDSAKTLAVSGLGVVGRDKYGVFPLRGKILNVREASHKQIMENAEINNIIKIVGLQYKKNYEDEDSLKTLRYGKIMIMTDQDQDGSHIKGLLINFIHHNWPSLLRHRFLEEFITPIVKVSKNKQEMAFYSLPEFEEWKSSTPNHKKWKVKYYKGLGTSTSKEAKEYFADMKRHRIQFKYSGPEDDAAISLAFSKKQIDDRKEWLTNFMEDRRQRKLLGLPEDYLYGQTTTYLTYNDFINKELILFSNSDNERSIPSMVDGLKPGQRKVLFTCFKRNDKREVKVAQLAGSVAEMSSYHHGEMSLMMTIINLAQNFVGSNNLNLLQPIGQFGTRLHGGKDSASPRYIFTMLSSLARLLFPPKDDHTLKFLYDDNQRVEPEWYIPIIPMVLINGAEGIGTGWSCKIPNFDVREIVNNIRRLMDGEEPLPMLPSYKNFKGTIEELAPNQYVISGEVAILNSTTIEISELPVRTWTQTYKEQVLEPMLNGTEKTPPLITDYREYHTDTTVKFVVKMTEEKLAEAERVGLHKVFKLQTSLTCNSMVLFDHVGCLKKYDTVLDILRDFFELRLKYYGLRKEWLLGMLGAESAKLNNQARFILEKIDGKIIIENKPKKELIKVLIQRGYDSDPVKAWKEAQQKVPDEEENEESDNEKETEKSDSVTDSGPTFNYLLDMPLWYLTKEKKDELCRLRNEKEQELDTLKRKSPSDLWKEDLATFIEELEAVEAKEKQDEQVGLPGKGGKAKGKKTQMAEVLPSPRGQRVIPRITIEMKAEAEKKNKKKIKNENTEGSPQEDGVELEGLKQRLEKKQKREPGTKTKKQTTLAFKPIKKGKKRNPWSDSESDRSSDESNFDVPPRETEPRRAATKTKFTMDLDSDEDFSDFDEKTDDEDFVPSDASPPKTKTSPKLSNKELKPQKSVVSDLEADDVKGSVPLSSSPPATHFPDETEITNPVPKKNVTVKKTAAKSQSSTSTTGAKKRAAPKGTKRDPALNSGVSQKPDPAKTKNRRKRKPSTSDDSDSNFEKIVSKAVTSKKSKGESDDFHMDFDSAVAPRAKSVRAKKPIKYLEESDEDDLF

Structure (SMILES): COc1ccc2c(C[C@@H]3NC(=O)[C@H](Cc4ccccc4)NC3=O)c[nH]c2c1
- Activity [1]: Active
- IC50 [2]: 100 µM

Structure (SMILES): CC(C)=CCc1[nH]c2ccccc2c1C[C@H]1NC(=O)[C@H]2CCCN2C1=O
- percent cell survival relative to vehicle at 10 µM [3]: > 100%
- percent cell survival at 100 µM [4]: 78.9%
- cell survival (% of vehicle control) at 10 µM [5]: > 100%
- GI50 [6]: > 50 µM
- GI50 [7]: 25.1 µM
- GI50 [8]: 37.5 µM
- GI50 [9]: 16 µM
- GI50 [10]: 40 µM
- GI50 [11]: 12.1 µM
- GI50 [12]: 12.6 µM
- IC50 [13]: > 700 µM
- Activity [14]: inactive
- percent cell survival relative to vehicle control at 10 µM [15]: 95.8%
- GI50 [16]: 39.4 µM
- cell survival (% of vehicle control) at 100 µM [17]: 99.8%
- GI50 [18]: 29 µM
- GI50 [19]: 11.9 µM
- cell survival (% of vehicle control) at 100 µM [20]: > 100%
- GI50 [21]: 21.2 µM
- GI50 [22]: 38.2 µM
- GI50 [23]: 12.9 µM
- GI50 [24]: 7.21 µM
- GI50 [25]: 21 µM
- GI50 [26]: > 50 µM
- GI50 [27]: 25.8 µM
- GI50 [28]: 21.2 µM

Structure (SMILES): CC(C)=CCc1[nH]c2ccccc2c1C[C@@H]1NC(=O)[C@H]2CCCN2C1=O
- percent cell survival relative to vehicle at 10 µM [3]: 88.3%
- GI50 [29]: 1.7 µM
- percent cell survival at 100 µM [4]: 0.2%
- cell survival (% of vehicle control) at 10 µM [5]: 73.6%
- GI50 [6]: 9.23 µM
- GI50 [7]: 3.22 µM
- GI50 [8]: 5.25 µM
- GI50 [9]: 11.5 µM
- GI50 [11]: 9.46 µM
- GI50 [12]: 14.7 µM
- GI50 [30]: 11.9 µM
- percent cell survival relative to vehicle control at 10 µM [15]: 59.3%
- GI50 [16]: 6.9 µM
- cell survival (% of vehicle control) at 100 µM [17]: 0.1%
- GI50 [18]: 22.4 µM
- GI50 [19]: 14.9 µM
- cell survival (% of vehicle control) at 100 µM [20]: 0%
- GI50 [21]: 17.7 µM
- GI50 [22]: 9.69 µM
- GI50 [23]: 5.54 µM
- GI50 [24]: 13.2 µM
- GI50 [25]: 5.96 µM
- GI50 [26]: 14 µM
- GI50 [27]: 20.1 µM
- inhibition [31]: < 2%

Structure (SMILES): COc1ccc2c(C[C@@H]3NC(=O)[C@@H]4CCCN4C3=O)c(CC=C(C)C)[nH]c2c1 [TRYPROSTATIN A]
- percent cell survival relative to vehicle at 10 µM [3]: 80.1%
- GI50 [29]: 21.2 µM
- percent cell survival at 100 µM [4]: 95.6%
- cell survival (% of vehicle control) at 10 µM [5]: > 100%
- GI50 [6]: > 100 µM
- GI50 [7]: > 100 µM
- GI50 [9]: 90.5 µM
- GI50 [10]: > 100 µM
- GI50 [11]: 5.68 µM
- Activity [32]: Active
- GI50 [12]: > 100 µM
- IC50 [13]: 250 µM
- percent cell survival relative to vehicle control at 10 µM [15]: 99.2%
- GI50 [16]: > 100 µM
- cell survival (% of vehicle control) at 100 µM [17]: 79.4%
- GI50 [18]: 11.3 µM
- GI50 [19]: > 100 µM
- cell survival (% of vehicle control) at 100 µM [20]: 95%
- GI50 [21]: > 100 µM
- GI50 [22]: > 100 µM
- GI50 [23]: 37.1 µM
- GI50 [24]: 79.7 µM
- GI50 [26]: > 100 µM
- GI50 [27]: 2.73 µM
- GI50 [28]: 94 µM
- IC50 [2]: 68 µM

Structure (SMILES): COc1cc([C@@H]2c3cc4c(cc3[C@@H](O[C@@H]3O[C@@H]5CO[C@@H](C)O[C@H]5[C@H](O)[C@H]3O)[C@H]3COC(=O)[C@H]23)OCO4)cc(OC)c1O [ETOPOSIDE]
- GI50 [10]: 55.6 µM
- GI50 [30]: 8.7 µM
- GI50 [28]: 11.1 µM
